The species named for data set [1] is Mus musculus. Nature of the data set: Protective index, ratio of TD50 against Albino mouse to ED50 for Albino mouse. The data set is classed as functional.
In data set [2] the test system is Mus musculus. Nature of the data set: Anticonvulsant activity in Albino mouse at 100 mg/kg, ip after 0.5 hrs by MES assay. It is filed as functional, organism-based. On the set-up: dose 100 mg/kg. A digest of the protocol:
(§1)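 Mice given compound ip at 30, 100 and 300 mg/kg in 30% polyethylene glycol 400 and 10% water, 0.01 mL/g body weight. Three animals per dose. Maximal electroshock (MES) or pentylenetetrazol (PTZ) seizure tests were run 0.5 and 4 h after dosing, and animals protected were counted.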

For data set [3], the system named is Mus musculus. Nature of the data set: Anticonvulsant activity in Albino mouse at 30 mg/kg, ip after 4 hrs by MES assay. On the set-up: dose 30 mg/kg. It is filed as functional, organism-based. In short, it runs like this: as §1
Data set [4] relates to Mus musculus. Nature of the data set: Anticonvulsant activity in Albino mouse at 100 mg/kg, ip after 4 hrs by MES assay. It is filed as functional, organism-based. On the set-up: dose 100 mg/kg. A digest of the protocol: as §1
Data set [5] concerns Mus musculus. Nature of the data set: Neurotoxicity in Albino mouse at 30 mg/kg, ip after 0.5 hrs by RotoRod test. It is filed as toxicity, organism-based. Also noted: dose 30 mg/kg, route intraperitoneal. As to conditions: in vivo. In short, it runs like this:
(§2)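 RotoRod neurotoxicity screen in mice dosed ip at 30, 100 and 300 mg/kg, in vehicle of 30% PEG 400 and 10% water (0.01 mL/g). Three animals per dose, tested 0.5 and 4 h after administration. Affected animals were scored per group.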
Background: In the rotarod test animals must keep their balance on a rotating rod.

For data set [6], the system named is Mus musculus. Nature of the data set: Neurotoxicity in Albino mouse at 100 mg/kg, ip after 0.5 hrs by RotoRod test. It is filed as toxicity, organism-based. Also noted: dose 100 mg/kg, route intraperitoneal. As to conditions: in vivo. In short, it runs like this:
as §2

Data set [7] relates to Mus musculus. Briefly: Neurotoxicity in Albino mouse at 30 mg/kg, ip after 4 hrs by RotoRod test. It is filed as toxicity, organism-based. Also noted: dose 30 mg/kg, route intraperitoneal. As to conditions: in vivo. A digest of the protocol: as §2
Data set [8] concerns Mus musculus. Briefly: Neurotoxicity in Albino mouse at 100 mg/kg, ip after 4 hrs by RotoRod test. Particulars: in vivo. The data set is classed as toxicity, organism-based. Also noted: dose 100 mg/kg, route intraperitoneal. In short, it runs like this: as §2
Data set [9] concerns Mus musculus. Briefly: Anticonvulsant activity in Albino mouse at 30 mg/kg, ip after 0.5 hrs by PTZ assay. The data set is classed as functional, organism-based. On the set-up: dose 30 mg/kg. In short, it runs like this:
as §1

For data set [10], the system named is Mus musculus. Nature of the data set: Anticonvulsant activity in Albino mouse at 100 mg/kg, ip after 0.5 hrs by PTZ assay. On the set-up: dose 100 mg/kg. It is filed as functional, organism-based. In short, it runs like this:
as §1

Data set [11] concerns Mus musculus. Briefly: Anticonvulsant activity in Albino mouse at 30 mg/kg, ip after 4 hrs by PTZ assay. Also noted: dose 30 mg/kg. It is filed as functional, organism-based. In short, it runs like this:
as §1

Data set [12] deals with Mus musculus. Briefly: Anticonvulsant activity in Albino mouse at 100 mg/kg, ip after 4 hrs by PTZ assay. The data set is classed as functional, organism-based. On the set-up: dose 100 mg/kg. In short, it runs like this: as §1
Data set [13] deals with Mus musculus. Briefly: Anticonvulsant activity assessed as time of peak effect in intraperitoneally dosed Albino mouse by MES assay. It is filed as functional. In short, it runs like this:
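Phase II quantification in albino mice (ip; 30% PEG 400 and 10% water vehicle). Time of peak effect was determined first. Groups of six mice then received different doses at that time. MES ED50 is the dose protecting 50% of animals, in µmol/kg.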

The nature of data set [14]: (§3) Neurotoxicity in intraperitoneally dosed Albino mouse by RotoRod test. It is filed as toxicity, organism-based. Particulars: Albino, in vivo, ip. In short, it runs like this: (§4)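 Median neurotoxic dose in albino mice given compound ip in 30% PEG 400 and 10% water, at the time of peak effect. Six animals per dose were tested on RotoRod and the percentage showing minimal neurotoxicity was recorded. Where TD50 could not be completed, the highest dose tested is reported.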

Data set [15] has as its system Mus musculus. Described as §3. As to conditions: in vivo, ip. It is filed as toxicity, organism-based. In short, it runs like this: as §4
Data set [16] deals with Mus musculus. Briefly: Neurotoxicity in intraperitoneally dosed Albino mouse at 362 umol/kg by RotoRod test. The data set is classed as toxicity, organism-based. As to conditions: in vivo, ip. In short, it runs like this: as §4
The subject of data set [17] is Mus musculus. Nature of the data set: Anticonvulsant activity in intraperitoneally dosed Albino mouse at 362 umol/kg by PTZ assay. The data set is classed as functional, organism-based. A digest of the protocol:
(§5)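 Phase II PTZ test in albino mice dosed ip (30% PEG 400 and 10% water), at the predetermined time of peak effect, in groups of six animals.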

The subject of data set [18] is Mus musculus. Briefly: Neurotoxicity in intraperitoneally dosed Albino mouse at 481 umol/kg by RotoRod test. The data set is classed as toxicity, organism-based. Particulars: in vivo, ip. A digest of the protocol: as §4
Data set [19] has as its system Mus musculus. Briefly: Anticonvulsant activity in intraperitoneally dosed Albino mouse at 481 umol/kg by PTZ assay. It is filed as functional, organism-based. A digest of the protocol:
as §5

Data set [20] deals with Mus musculus. Nature of the data set: Neurotoxicity in intraperitoneally dosed Albino mouse at 385 umol/kg by RotoRod test. The data set is classed as toxicity, organism-based. As to conditions: in vivo, ip. A digest of the protocol:
as §4

Data set [21] deals with Mus musculus. Nature of the data set: Anticonvulsant activity in intraperitoneally dosed Albino mouse at 385 umol/kg by PTZ assay. The data set is classed as functional, organism-based. In short, it runs like this:
as §5

For data set [22], the system named is Mus musculus. Nature of the data set: Anticonvulsant activity in Albino mouse at 300 mg/kg, ip after 0.5 hrs by MES assay. It is filed as functional, organism-based. On the set-up: dose 300 mg/kg. In short, it runs like this: as §1
For data set [23], the system named is Mus musculus. Briefly: Anticonvulsant activity in Albino mouse at 300 mg/kg, ip after 4 hrs by MES assay. It is filed as functional, organism-based. Also noted: dose 300 mg/kg. In short, it runs like this: as §1
For data set [24], the system named is Mus musculus. Nature of the data set: Neurotoxicity in Albino mouse at 300 mg/kg, ip after 0.5 hrs by RotoRod test. The data set is classed as toxicity, organism-based. On the set-up: dose 300 mg/kg, route intraperitoneal. As to conditions: in vivo. In short, it runs like this: as §2
In data set [25] the test system is Mus musculus. Nature of the data set: Neurotoxicity in Albino mouse at 300 mg/kg, ip after 4 hrs by RotoRod test. It is filed as toxicity, organism-based. On the set-up: dose 300 mg/kg, route intraperitoneal. As to conditions: in vivo. A digest of the protocol: as §2
The test system of data set [26] is Mus musculus. Nature of the data set: Anticonvulsant activity in Albino mouse at 300 mg/kg, ip after 0.5 hrs by PTZ assay. It is filed as functional, organism-based. Also noted: dose 300 mg/kg. In short, it runs like this: as §1
Data set [27] relates to Mus musculus. Nature of the data set: Anticonvulsant activity in Albino mouse at 300 mg/kg, ip after 4 hrs by PTZ assay. The data set is classed as functional, organism-based. Also noted: dose 300 mg/kg. In short, it runs like this: as §1
For data set [28], the system named is Mus musculus. Nature of the data set: Anticonvulsant activity in intraperitoneally dosed Albino mouse by MES assay. The data set is classed as functional. Particulars: ip.
Data set [29] relates to Mus musculus. Briefly: Neurotoxic time of peak effect in intraperitoneally dosed Albino mouse by RotoRod test. The data set is classed as ADME, organism-based. As to conditions: in vivo, ip. In short, it runs like this:
as §4

Data set [30] concerns Mus musculus. Nature of the data set: Anticonvulsant activity in intraperitoneally dosed Albino mouse at 1613 umol/kg by PTZ assay. The data set is classed as functional, organism-based. In short, it runs like this: as §5

The structures appear in SMILES notation. The source made the active and inactive calls. The calls are words filed in the database; no cut-off is given here.

On to `O=S(=O)(NCc1ccccc1)NCc1ccccc1` [BENZYL(BENZYLSULFAMOYL)AMINE], for which the PI in the data set listed under Mus musculus [1] was greater than 1.5. Moreover, the outcome with Mus musculus [2] was Active. Also, the result in the data set with Mus musculus [3], in the data set with Mus musculus [4], in the data set on Mus musculus [9], in the data set with Mus musculus [10], with Mus musculus [11] and with Mus musculus [12] was inactive. Moreover, the outcome with Mus musculus [17] was inactive. In addition, the Activity entry is “Non-toxic” in the data set on Mus musculus [5]; “Non-toxic” in the data set with Mus musculus [6]; “Non-toxic” with Mus musculus [7]; “Non-toxic” with Mus musculus [8]; 2 h in the data set on Mus musculus [13]; 0% in the data set on Mus musculus [15]. This compound had an Activity in the data set on Mus musculus [16] of 0%. Also, the TD50 (as a rule, the 50% point of the dose-response relation for the toxic effect studied) in data set [14] is greater than 362 µmol/kg.
With `CCCCNS(=O)(=O)NCCCC` [BUTYL(BUTYLSULFAMOYL)AMINE], the PI in the data set listed under Mus musculus [1] is reported as greater than 1.6. Moreover, the outcome with Mus musculus [3], with Mus musculus [4], in the data set with Mus musculus [9], in the data set with Mus musculus [10], with Mus musculus [11] and in the data set with Mus musculus [12] was inactive. In addition, in the data set on Mus musculus [19], the outcome was inactive. Moreover, the Activity result is “Non-toxic” in the data set on Mus musculus [5]; “Non-toxic” in the data set with Mus musculus [6]; “Non-toxic” in the data set on Mus musculus [7]; “Non-toxic” in the data set on Mus musculus [8]; 2 h in the data set with Mus musculus [13]; 0% with Mus musculus [15]. For the same compound, the Activity with Mus musculus [18] is 0%. Also, the TD50 in data set [14] is greater than 481 µmol/kg.
As for `O=S(=O)(NC1CCCCC1)NC1CCCCC1`, the PI in the data set listed under Mus musculus [1] was greater than 2.5. For the same compound, the outcome in the data set with Mus musculus [3], with Mus musculus [4], in the data set with Mus musculus [9], with Mus musculus [10], in the data set on Mus musculus [11] and in the data set on Mus musculus [12] was inactive. The result with Mus musculus [21] was inactive. For the same compound, the Activity result in the data set on Mus musculus [5] was “Non-toxic”; in the data set with Mus musculus [6] it was “Non-toxic”; in the data set with Mus musculus [7], “Non-toxic”; in the data set on Mus musculus [8], “Non-toxic”; with Mus musculus [13], 0.5 h; with Mus musculus [15] it was 0%. The compound further came in with an Activity in the data set with Mus musculus [20] of 0%. In [14], this compound showed a TD50 greater than 385 µmol/kg.
In the case of `NS(=O)(=O)NCc1ccccc1`, the PI in the data set filed under Mus musculus [1] amounted to 5.9. Also, the outcome in the data set with Mus musculus [2], in the data set on Mus musculus [22] and in the data set with Mus musculus [23] was Active. The Activity entry in the data set with Mus musculus [5], in the data set with Mus musculus [6], with Mus musculus [24], in the data set with Mus musculus [7], in the data set on Mus musculus [8] and in the data set with Mus musculus [25] was “Non-toxic” throughout. Besides, the Activity with Mus musculus [13] and in the data set on Mus musculus [29] was 0.5 h each time. For the same compound, the outcome with Mus musculus [9], in the data set on Mus musculus [10], in the data set on Mus musculus [26], in the data set with Mus musculus [11], in the data set on Mus musculus [12] and with Mus musculus [27] was inactive. Further, in the data set with Mus musculus [30], the result was inactive. The ED50 (in general, the dose at which the effect has come halfway, by size or by number of responders) with Mus musculus [28] came out at 239 µmol/kg. The same compound had a TD50 in [14] of 1420 µmol/kg.

The values above are taken from ChEMBL document CHEMBL1143719, “Design, synthesis, and anticonvulsant activity of some sulfamides” (Bioorg Med Chem, 2007).
